ChEMBL document CHEMBL1147232, “An anxiolytic-like effect of Ginkgo biloba extract and its constituent, ginkgolide-A, in mice” (J Nat Prod, 2003)

Experiments:
Mus musculus [1] = test: Anxiolytic-like activity in ddY mouse assessed as number of shuttle per hour at 10 mg/kg, po by discrete shuttle avoidance test; format: functional
In short: (§1)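 Male ddY mice (7 weeks, 33-36 g), pretrained and reused, showing stable baselines (150-250 shuttles/h, fewer than 10 shocks per session). Single oral dose immediately before a 60-min discrete shuttle avoidance session of 120 trials. Shuttles were full crossings of the chamber. Drug tests ran 3-4 days apart. Vehicle controls; n=10 per group; mean ± SEM; one- or two-way ANOVA with Student-Newman-Keuls.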

Mus musculus [2] = test: Anxiolytic-like activity in ddY mouse assessed as number of shocks per hour at 10 mg/kg, po by discrete shuttle avoidance test; format: functional; in short: as §1
Mus musculus [3] = test: Anxiolytic-like activity in ddY mouse assessed as time spent in open-sided arms at 1 mg/kg, po for 7 days measured 24 hrs after final drug administration by elevated plus-maze test; format: functional
In short: (§2)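 Elevated plus-maze with two walled arms (6 × 30 × 10 cm); time (s) in the open-sided arms recorded 24 h after the last of daily oral doses given for the stated number of days. Male ddY mice, 7 weeks, drug-naive, used once. Mean ± SEM; ANOVA with Student-Newman-Keuls.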

Mus musculus [4] = test: Anxiolytic-like activity in ddY mouse assessed as ambulatory activity at 1 mg/kg, po for 7 days measured 24 hrs after final drug administration assessed per 5 mins by tilting type ambulometer test; format: functional
In short: (§3)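 Male ddY mice (7 weeks, 33-36 g) dosed orally once daily (0.1 mL/10 g) for the stated number of days. Plus-maze 24 h after final dose, then ambulatory activity counted for 5 min on a tilting ambulometer immediately after. Animals used once; N per group as tabulated; mean ± SEM; ANOVA with Student-Newman-Keuls.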

Mus musculus [5] = test: Anxiolytic-like activity in ddY mouse assessed as time spent in open-sided arms at 0.3 mg/kg, po for 7 days measured 24 hrs after final drug administration by elevated plus-maze test; format: functional
Mus musculus [6] = test: Anxiolytic-like activity in ddY mouse assessed as ambulatory activity at 0.3 mg/kg, po for 7 days measured 24 hrs after final drug administration assessed per 5 mins by tilting type ambulometer test; format: functional
Mus musculus [7] = test: Anxiolytic-like activity in ddY mouse assessed as time spent in open-sided arms at 1 mg/kg, po for 1 day measured after 1 hr by elevated plus-maze test; format: functional
In short: (§4)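 Elevated plus-maze with two walled arms (6 × 30 × 10 cm) and an 8 × 8 cm central platform; read-out is time (s) in the open-sided arms. 10 mice per group, each used once; mean ± SEM; one-way ANOVA with Student-Newman-Keuls.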

Mus musculus [8] = test: Anxiolytic-like activity in ddY mouse assessed as ambulatory activity at 1 mg/kg, po for 1 day measured after 1 hr assessed per 5 mins by tilting type ambulometer test; format: functional
In short: (§5)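 Ambulatory activity counted for 5 min on a tilting ambulometer immediately after the maze. 10 mice per group; mean ± SEM; one-way ANOVA with Student-Newman-Keuls.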

Mus musculus [9] = test: Anxiolytic-like activity in ddY mouse assessed as time spent in open-sided arms at 2 mg/kg, po for 1 day measured after 1 hr by elevated plus-maze test; format: functional; in short: as §4
Mus musculus [10] = test: Anxiolytic-like activity in ddY mouse assessed as ambulatory activity at 2 mg/kg, po for 1 day measured after 1 hr assessed per 5 mins by tilting type ambulometer test; format: functional; in short: as §5
Mus musculus [11] = test: Anxiolytic-like activity in ddY mouse assessed as time spent in open-sided arms at 2 mg/kg, po for 7 days measured 24 hrs after final drug administration by elevated plus-maze test; format: functional; in short: as §2
Mus musculus [12] = test: Anxiolytic-like activity in ddY mouse assessed as ambulatory activity at 2 mg/kg, po for 7 days measured 24 hrs after final drug administration assessed per 5 mins by tilting type ambulometer test; format: functional; in short: as §3
Mus musculus [13] = test: Anxiolytic-like activity in ddY mouse assessed as time spent in open-sided arms at 1 mg/kg, po for 2 days measured 24 hrs after final drug administration by elevated plus-maze test; format: functional; in short: as §2
Mus musculus [14] = test: Anxiolytic-like activity in ddY mouse assessed as ambulatory activity at 1 mg/kg, po for 2 days measured 24 hrs after final drug administration assessed per 5 mins by tilting type ambulometer test; format: functional; in short: as §3
Mus musculus [15] = test: Anxiolytic-like activity in ddY mouse assessed as time spent in open-sided arms at 1 mg/kg, po for 3 days measured 24 hrs after final drug administration by elevated plus-maze test; format: functional; in short: as §2
Mus musculus [16] = test: Anxiolytic-like activity in ddY mouse assessed as ambulatory activity at 1 mg/kg, po for 3 days measured 24 hrs after final drug administration assessed per 5 mins by tilting type ambulometer test; format: functional; in short: as §3
Mus musculus [17] = test: Anxiolytic-like activity in ddY mouse assessed as time spent in open-sided arms at 1 mg/kg, po for 4 days measured 24 hrs after final drug administration by elevated plus-maze test; format: functional
Mus musculus [18] = test: Anxiolytic-like activity in ddY mouse assessed as pentobarbital-induced sleep time at 10 mg/kg, po administered 30 mins before pentobarbital challenge; format: functional
In short: (§6)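 Oral dose to male ddY mice 30 min before pentobarbital-Na 50 mg/kg ip. Sleep time is the interval between loss and recovery of righting reflex (s). Separate drug-naive mice, used once; 10 per group; mean ± SEM; one-way ANOVA with Student-Newman-Keuls.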

Mus musculus [19] = test: Anxiolytic-like activity in ddY mouse assessed as pentobarbital-induced sleep time at 20 mg/kg, po administered 30 mins before pentobarbital challenge; format: functional; in short: as §6
Mus musculus [20] = test: Anxiolytic-like activity in ddY mouse assessed as number of shuttle per hour at 1 mg/kg, po administered 30 mins before test by discrete shuttle avoidance test; format: functional
In short: (§7)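 Well-trained male ddY mice with stable baselines (150-250 shuttles/h, under 10 shocks) had 60-min discrete shuttle avoidance sessions of 120 trials, dosed orally 30 min before. Shuttles and shocks per hour counted. Drug tests at 3-4 day intervals, mice reused; 10 mice per group; mean ± SEM; one-way ANOVA with Student-Newman-Keuls.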

Mus musculus [21] = test: Anxiolytic-like activity in ddY mouse assessed as number of shocks per hour at 1 mg/kg, po administered 30 mins before test by discrete shuttle avoidance test; format: functional; in short: as §7
Mus musculus [22] = test: Anxiolytic-like activity in ddY mouse assessed as number of shuttle per hour at 5 mg/kg, po administered 30 mins before test by discrete shuttle avoidance test; format: functional; in short: as §7
Mus musculus [23] = test: Anxiolytic-like activity in ddY mouse assessed as number of shocks per hour at 5 mg/kg, po administered 30 mins before test by discrete shuttle avoidance test; format: functional; in short: as §7
[24] = Half life in rat; format: ADME, organism-based; conditions: in vivo
Mus musculus [25] = test: Toxicity in ddY mouse assessed as induction of sedation at 20 mg/kg, po after 1 to 3 hrs; format: organism-based; set-up: dose 20 mg/kg, route oral; conditions: in vivo
Mus musculus [26] = test: Toxicity in ddY mouse assessed as induction of excitation at 20 mg/kg, po after 1 to 3 hrs; format: organism-based; set-up: dose 20 mg/kg, route oral; conditions: in vivo
Mus musculus [27] = test: Toxicity in ddY mouse assessed as induction of ataxia at 1 mg/kg, po after 1 to 3 hrs; format: organism-based; set-up: dose 1 mg/kg, route oral; conditions: in vivo
Mus musculus [28] = test: Toxicity in ddY mouse assessed as induction of muscle relaxation at 1 mg/kg, po after 1 to 3 hrs; format: organism-based; set-up: dose 1 mg/kg, route oral; conditions: in vivo
Mus musculus [29] = test: Toxicity in ddY mouse assessed as body weight gain after repeated administration; format: organism-based; conditions: in vivo
Mus musculus [30] = test: Anxiolytic-like activity in ddY mouse assessed as ambulatory activity at 1 mg/kg, po for 4 days measured 24 hrs after final drug administration assessed per 5 mins by tilting type ambulometer test; format: functional
Mus musculus [31] = test: Anxiolytic-like activity in ddY mouse assessed as time spent in open-sided arms at 1 mg/kg, po for 5 days measured 24 hrs after final drug administration by elevated plus-maze test; format: functional; in short: as §2
Mus musculus [32] = test: Anxiolytic-like activity in ddY mouse assessed as ambulatory activity at 1 mg/kg, po for 5 days measured 24 hrs after final drug administration assessed per 5 mins by tilting type ambulometer test; format: functional; in short: as §3
Mus musculus [33] = test: Toxicity in ddY mouse at 1 to 2 mg/kg, po; format: organism-based; set-up: dose 1-2 mg/kg, route oral; conditions: in vivo
Mus musculus [34] = test: Anxiolytic-like activity in ddY mouse assessed as pentobarbital-induced sleep time at 0.5 mg/kg, po administered 30 mins before pentobarbital challenge; format: functional; in short: as §6
Mus musculus [35] = test: Anxiolytic-like activity in ddY mouse assessed as pentobarbital-induced sleep time at 1 mg/kg, po administered 30 mins before pentobarbital challenge; format: functional; in short: as §6
Mus musculus [36] = test: Anxiolytic-like activity in ddY mouse assessed as pentobarbital-induced sleep time at 2 mg/kg, po administered 30 mins before pentobarbital challenge; format: functional; in short: as §6
Mus musculus [37] = test: Anxiolytic-like activity in ddY mouse assessed as pentobarbital-induced sleep time at 5 mg/kg, po administered 30 mins before pentobarbital challenge; format: functional; in short: as §6

Q: With `Cn1c(=O)c2c(ncn2C)n(C)c1=O` [CAFFEINE] as the compound, how does the Activity (Mus musculus [1]) read?
A: 428.9

Q: And the Activity (Mus musculus [2])?
A: 3.4

Q: For `CN1C(=O)CN=C(c2ccccc2)c2cc(Cl)ccc21` [DIAZEPAM], which Activity (Mus musculus [3]) is on record?
A: 24.7 s

Q: What about the Activity (Mus musculus [4]) of the same compound?
A: 43.1

Q: Which Activity (Mus musculus [5]) does the source give for `CCOC(=O)c1ncn2c1CN(C)C(=O)c1cc(F)ccc1-2` [FLUMAZENIL] here?
A: 5.5 s

Q: What about the Activity (Mus musculus [6]) of the same compound?
A: 31.5

Q: Which Activity (Mus musculus [3]) does the source give for `C[C@@H]1C(=O)O[C@H]2C[C@@]34[C@H]5C[C@@H](C(C)(C)C)[C@]36[C@@H](OC(=O)[C@@H]6O)O[C@@]4(C(=O)O5)[C@]21O` [GINKGOLIDE A] here?
A: 18.6 s

Q: And the Activity (Mus musculus [4])?
A: 35.3

Q: And the Activity (Mus musculus [7])?
A: 7.6 s

Q: What about the Activity (Mus musculus [8]) of the same compound?
A: 39.1

Q: What about the Activity (Mus musculus [9]) of the same compound?
A: 5.9 s

Q: What about the Activity (Mus musculus [10]) of the same compound?
A: 35.4

Q: And the Activity (Mus musculus [11])?
A: 17.4 s

Q: And the Activity (Mus musculus [12])?
A: 29.5

Q: What about the Activity (Mus musculus [13]) of the same compound?
A: 10.5 s

Q: And the Activity (Mus musculus [14])?
A: 31.6

Q: What about the Activity (Mus musculus [15]) of the same compound?
A: 12.7 s

Q: And the Activity (Mus musculus [16])?
A: 35.5

Q: And the Activity (Mus musculus [17])?
A: 17.8 s

Q: What about the Activity (Mus musculus [18]) of the same compound?
A: 3690 s

Q: And the Activity (Mus musculus [19])?
A: 3490 s

Q: What about the Activity (Mus musculus [20]) of the same compound?
A: 182.8

Q: And the Activity (Mus musculus [21])?
A: 1.6

Q: What about the Activity (Mus musculus [22]) of the same compound?
A: 162.9

Q: And the Activity (Mus musculus [23])?
A: 1.1

Q: What about the half-life [24] of the same compound?
A: 90 min

Q: What about the Activity (Mus musculus [25]) of the same compound?
A: Non-toxic

Q: And the Activity (Mus musculus [26])?
A: Non-toxic

Q: And the Activity (Mus musculus [27])?
A: Non-toxic

Q: What about the Activity (Mus musculus [28]) of the same compound?
A: Non-toxic

Q: And the Activity (Mus musculus [29])?
A: Non-toxic

Q: What about the Activity (Mus musculus [30]) of the same compound?
A: 40.1

Q: What about the Activity (Mus musculus [31]) of the same compound?
A: 17.8 s

Q: And the Activity (Mus musculus [32])?
A: 40.1

Q: What about the Activity (Mus musculus [33]) of the same compound?
A: Non-toxic

Q: And the Activity (Mus musculus [34])?
A: 3270 s

Q: And the Activity (Mus musculus [35])?
A: 2830 s

Q: And the Activity (Mus musculus [36])?
A: 3510 s

Q: What about the Activity (Mus musculus [37]) of the same compound?
A: 3694 s
